# PMI act hi M6P = human PMI activators, high substrate, primary screen, biochemical, fluorescence intensity, near-saturating mannose 6-phosphate | Mannose-6-phosphate isomerase (Homo sapiens), P34949 | coupled PMI enzyme assay, resazurin fluorescence, 20 min; active compounds read high; 1 = untreated enzyme, 0 = substrate-free blank | activation factor at 20 µM | hit rate 0.34% among 190,000 | AID 1216, 2008;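 active means activation factor of 2 or more at 20 µM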
# Target sequence (P34949 whole entry, looked up): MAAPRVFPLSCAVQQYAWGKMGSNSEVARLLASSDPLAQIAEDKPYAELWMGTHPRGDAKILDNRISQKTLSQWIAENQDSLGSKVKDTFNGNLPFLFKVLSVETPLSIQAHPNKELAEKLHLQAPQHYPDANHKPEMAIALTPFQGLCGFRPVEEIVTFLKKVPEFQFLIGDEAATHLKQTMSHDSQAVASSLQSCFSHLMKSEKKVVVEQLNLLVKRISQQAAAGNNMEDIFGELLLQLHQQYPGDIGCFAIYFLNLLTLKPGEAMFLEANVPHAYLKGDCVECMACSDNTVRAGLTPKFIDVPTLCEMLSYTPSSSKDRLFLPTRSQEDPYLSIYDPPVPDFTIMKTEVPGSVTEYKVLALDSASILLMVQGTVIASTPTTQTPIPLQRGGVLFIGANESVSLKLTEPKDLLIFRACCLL
#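 test system = human PMI in coupled enzyme assay | medium = HEPES-buffered pH 7.4 with magnesium and detergent | also added = 1.0 mM mannose-6-phosphate substrate with 0.22 mM NADP+ | compound = 20 µM single dose | times = 20 min incubation at room temperature | measured by = resorufin fluorescence (Ex 544/Em 590 nm) from resazurin via diaphorase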
# PTEN del growth = growth suppression of PTEN-null HCT116, primary screen, cell-based, CellTiter-Glo; viability, % at 10 µM; hit rate 1.2% among 140,000; AID 827, 2007; HCT116 PTEN-null viability, 60 h; active compounds read low;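 active means viability at or below a set limit, 4 SD under the median of all tested compounds, cut at about 3.7% in these data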;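 further: PTEN knockout HCT116 line with beta catenin targeted HCT116 as companion control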
# HCT116 bCat-KO = primary screen for growth suppressors in beta-catenin knockout HCT116 cells (colon tumor, human); HCT116 beta-catenin knockout viability, CellTiter-Glo, 60 h; active compounds read low; viability, % at 10 µM; hit rate 1.5% among 140,000;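 active means viability at or under a set limit, the compound median less 4 SD, cut at about 6% in these data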;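 further: 0% = Hyamine 1622 control at 20 µM and 100% = untreated cell control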
# L major viab = Leishmania major promastigote growth inhibition, primary screen. Leishmania major promastigotes, resazurin fluorescence viability. AID 1063, 2008. inhibition, % at 10 µM. hit rate 9% among 200,000; in the data active means inhibition above about 50%;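 further: promastigotes grown with compound for 44 hours at 28 °C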
# PMI activator = activators of human PMI, primary screen, biochemical, fluorescence intensity, near-Km mannose 6-phosphate | Mannose-6-phosphate isomerase (Homo sapiens), P34949 | purified human PMI, coupled resazurin fluorescence, 20 min; active compounds read high; 1 = vehicle control, 0 substrate-free wells | activation factor at 20 µM | hit rate 0.005% among 190,000 | AID 1214, 2008;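 active means activation factor of 2 or more at 20 µM, relative to plate controls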
# * = called active by the depositor; . = not tested or not shown. The list is not random: actives were taken first. Their share in the collection is about 9.6%.
SMILES,PMI act hi M6P,PTEN del growth,HCT116 bCat-KO,L major viab,PMI activator
CCOc1cc(/C=N/NC(=O)Cn2nc([N+](=O)[O-])cc2C)cc(Br)c1OCc1ccccc1C,1,2.1*,1.5*,5.4,1
NC(=O)C1CCN(C(=O)Cn2cccc2C(=O)c2ccccc2)CC1,1.1,107.8,110.5,-3.0,1
Fc1ccccc1NC(=S)NN(Cc1ccccc1)c1ccccc1,0.9,81.5,80.7,15.8,0.9
c1ccc(Cn2nnnc2C(c2cccnc2)N2CCN(c3ccccc3)CC2)cc1 (stereo unspecified),0.9,71.8,71.5,99.2*,0.9
Oc1c(N=Nc2ccccn2)ccc2ccccc12,0.7,2.0*,1.8*,100.2*,0.8
Cc1cc(=O)n2[nH]c(-c3ccccc3)cc2n1,1,91.5,94.1,0.3,0.9
C#CCSc1nnc(-c2ccc(OC)cc2)o1,1.1,24.3,16.6,-6.8,1
O=C(Nc1ccccc1O)c1nc(Cl)ccc1Cl,0.8,.,.,-12.2,0.9
C=CCNC(=O)C1CC(=O)N(c2ccc(OCC(=O)Nc3ccc(Cl)c(C(F)(F)F)c3)cc2)C1 (stereo unspecified),1,1.9*,1.9*,-0.4,1
Cc1ccc(S(=O)(=O)/N=C2\SC(CC(=O)Nc3ccc(F)cc3)C(=O)N2c2ccccc2)cc1 (stereo unspecified),1,95.8,95.3,63.4*,1
CC(C)(C)n1nnnc1C(c1cccc(C#N)c1)N1CCCc2ccccc21 (stereo unspecified),0.9,47.5,56.1,34.5,1.1
N=c1n(CC(=O)c2cccc([N+](=O)[O-])c2)c2ccccc2n1Cc1ccccc1,1.1,.,.,62.6*,1.1
CCCSc1ccc(-c2nn(-c3ccccc3)cc2/C=C(/C#N)C(=O)NCCCOC)cc1,0.9,85.0,73.6,86.2*,0.9
CCOC(=O)C/C(C)=N\Nc1nc(-c2ccccc2)cs1,1.3,.,.,24.6,1.3
CC12CCC(C/C1=N/NC(=O)COc1ccccc1Cl)C2(C)C (stereo unspecified),0.9,.,.,24.5,1
CCCN(CCC)S(=O)(=O)c1ccc(C(=O)Nc2nnc(-c3cccc(OC)c3)o2)cc1,1.2,10.0,10.0,97.7*,1.3
Cc1cc(C)c2oc(-c3ccc(C)c(NC(=S)NC(=O)c4cccs4)c3)nc2c1,0.9,2.7*,3.8*,4.5,0.9
Cc1nn2c(N3CCN(C4CCCC4)CC3)cc(C(C)(C)C)nc2c1-c1ccccc1,1,112.2,97.8,13.4,1
CCCCNS(=O)(=O)c1ccc(NC(=O)Cc2ccccc2[N+](=O)[O-])cc1,0.9,.,.,0.1,0.9
O=C(Cn1nnc(-c2ccncc2)n1)N(C1CCCCC1)C1CCCCC1,1,72.7,74.5,6.3,0.9
NC(=O)NC(=O)CSc1nc(C2CCCCC2)n(-c2ccccc2)n1,1,93.6,95.2,47.1,1
CCOC(=O)C1CCN(C(c2cc3ccc(C)cc3[nH]c2=O)c2nnnn2C2CCCCC2)CC1 (stereo unspecified),1.9,92.3,91.8,88.5*,1.4
CN(c1ccccc1)S(=O)(=O)c1ccc(C(=O)Nc2nnc(-c3ccco3)o2)cc1,1.1,.,.,10.2,1.1
S=C(NCc1ccccc1)NCc1cccc(CNC(=S)NCc2ccccc2)c1,1,92.9,88.4,84.5*,0.9
CCC(C)NCCOc1ccc(C)cc1[N+](=O)[O-] (stereo unspecified),1.1,.,.,19.4,1
SMILES,PMI act hi M6P,PTEN del growth,HCT116 bCat-KO,L major viab,PMI activator
Cc1cccc(NC(=O)c2cccnc2)c1,1,91.4,91.6,-1.2,1
O=S(=O)(Nc1cc(Sc2cccc3cccnc23)c(O)c2ccccc12)c1ccccc1,0.4,1.2*,1.3*,100.3*,0.9
CCS(=O)(=O)N1CCN(CC2CC3C=CC2C3)CC1 (stereo unspecified),1.1,98.7,97.3,92.8*,1
O=C(c1ccccc1NS(=O)(=O)c1cccc(C(F)(F)F)c1)N1CCc2ccccc21,1,100.4,90.4,65.5*,1
CCOc1cc(CNCCO)cc(Br)c1OCc1ccc(Cl)cc1Cl,1,1.5*,1.4*,100.7*,1
CCc1nnc(NS(=O)(=O)c2ccc(N=CC3=C(O)CC(C)(C)CC3=O)cc2)s1,1.2,.,.,0.1,1.3
FC(F)(F)c1ccccc1NC(=S)NN1CCOCC1,1.1,106.4,92.9,-2.9,1
O=C(c1cccc2ccccc12)N1CCC(N2CCN(c3ccccc3)CC2)CC1,1,86.7,76.3,95.1*,0.9
COCc1ccc(CN2CCCC(CCC(=O)NCc3ccc(C)o3)C2)o1 (stereo unspecified),0.8,.,.,0.9,0.8
O=S(=O)(NCCc1cn2ccccc2n1)c1ccc2c(c1)CCCC2,1.3,101.3,92.5,-5.2,1.4
OCCCN1CCN(CCOc2ccccc2-c2ccccc2)CC1,1.2,79.4,80.3,1.3,1.2
C/C(CC(=O)Nc1ccc(C)c(Cl)c1)=N\NC(=O)c1ccco1,1,.,.,-6.6,0.9
CCn1c(N)c(C(=O)NC)sc1=S,0.8,60.7,54.6,-12.8,0.3
CC(CN1CCOCC1)OC(=O)C(C)(c1ccccc1)c1ccccc1 (stereo unspecified),1.2,84.0,89.3,55.4*,1.2
CN1CCN(S(=O)(=O)c2ccc(-c3ccc(Cl)cc3)cc2)CC1,0.9,87.3,87.1,7.3,0.9
COCCn1nnnc1CN(CCc1ccccc1)Cc1cc2ccc(C)cc2[nH]c1=O,1,87.2,74.1,100.3*,1
O=C(O)CCn1cc(/C=N/O)c(-c2cccc([N+](=O)[O-])c2)n1,1.1,.,.,-4.9,1.3
CC1CCN(Cc2c(O)ccc3c(=O)c(-c4nc5ccccc5s4)c(N)oc23)CC1,1,4.4,23.4,60.3*,0.9
CCN(CC)CC#CCC(O)(c1ccccc1)c1ccc(Br)cc1 (stereo unspecified),1.1,.,.,45.6,1.1
Cc1oc2c(CN(C)C)c(O)ccc2c(=O)c1-c1ccc2ccccc2n1,1,90.8,97.4,76.3*,1
CN1CCN(NS(=O)(=O)c2ccc(Cl)s2)CC1,1.1,97.3,91.6,55.4*,1
CCOC(=O)N1CCN(S(=O)(=O)c2cc(OCC(=O)NC3CCCCC3)c(C)cc2Cl)CC1,1,91.6,83.3,64.0*,0.9
CC(C)CN(C(=O)c1ccco1)c1nc2ccccc2s1,1,.,.,4.9,1

# Screening data (PubChem)
